Experimental data: ChEMBL document CHEMBL5543089, “Discovery of a novel, highly potent EZH2 PROTAC degrader for targeting non-canonical oncogenic functions of EZH2” (Eur J Med Chem, 2024)
Calls of active or inactive are those of the source. No cut-off for these calls is given here.

Key:
BT-549 = assay: Anti-proliferative activity against human BT-549 cells assessed as cell growth inhibition measured after 5 days incubation by CCK-8 assay; type: functional, cell-based; details: BT-549, 120 h
Method in brief: (§1)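 Cells plated at 3,000–10,000 per well and exposed to serial dilutions for 5 days at 37 °C. CCK-8 (1x) was added for 2–4 h, with absorbance read at 450 nm against a 690 nm reference. IC50 was taken from curve fits. Leukemia lines were grown in RPMI-1640, K562 in IMDM and MDA-MB-468 in DMEM, all with 10 % FBS. Values are means ± SD of two biological experiments (three for BT549 and MDA-MB-468).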

MDA-MB-468 = assay: Anti-proliferative activity against human MDA-MB-468 cells assessed as cell growth inhibition measured after 5 days incubation by CCK-8 assay; type: functional, cell-based; details: MDA-MB-468, 120 h; method in brief: as §1
RS4-11 = assay: Anti-proliferative activity against human RS4-11 cells assessed as cell viability measured after 5 days incubation by CCK-8 assay; type: functional, cell-based; details: RS4-11, 120 h; method in brief: as §1
MV4-11 = assay: Anti-proliferative activity against human MV4-11 cells assessed as cell viability measured after 5 days incubation by CCK-8 assay; type: functional, cell-based; details: MV4-11, 120 h; method in brief: as §1
EOL1 = assay: Anti-proliferative activity against human EOL1 cells assessed as cell viability measured after 5 days incubation by CCK-8 assay; type: functional, cell-based; details: EOL1, 120 h; method in brief: as §1
[1] = target: T1, von Hippel-Lindau disease tumor suppressor/Histone-lysine N-methyltransferase EZH2 (Homo sapiens, UniProt Q15910+P40337); assay: PROTAC activity at VHL/EZH2 degradation in hMLLr AML cell line EOL1 cells assessed as protein degradation at 0.1 to 1 uM measured after 24 hrs by Western blot analysis; type: cell-based; details: dose 0.1-1 µM
T1 sequence (P40337 whole entry, looked up): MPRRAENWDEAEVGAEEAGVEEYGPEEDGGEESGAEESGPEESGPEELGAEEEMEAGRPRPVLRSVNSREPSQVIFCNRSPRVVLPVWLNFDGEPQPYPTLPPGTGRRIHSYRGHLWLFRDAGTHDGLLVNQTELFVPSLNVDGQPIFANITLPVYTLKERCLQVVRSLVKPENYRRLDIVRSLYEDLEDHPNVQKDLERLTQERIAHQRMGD
T1 sequence (Q15910 whole entry, looked up): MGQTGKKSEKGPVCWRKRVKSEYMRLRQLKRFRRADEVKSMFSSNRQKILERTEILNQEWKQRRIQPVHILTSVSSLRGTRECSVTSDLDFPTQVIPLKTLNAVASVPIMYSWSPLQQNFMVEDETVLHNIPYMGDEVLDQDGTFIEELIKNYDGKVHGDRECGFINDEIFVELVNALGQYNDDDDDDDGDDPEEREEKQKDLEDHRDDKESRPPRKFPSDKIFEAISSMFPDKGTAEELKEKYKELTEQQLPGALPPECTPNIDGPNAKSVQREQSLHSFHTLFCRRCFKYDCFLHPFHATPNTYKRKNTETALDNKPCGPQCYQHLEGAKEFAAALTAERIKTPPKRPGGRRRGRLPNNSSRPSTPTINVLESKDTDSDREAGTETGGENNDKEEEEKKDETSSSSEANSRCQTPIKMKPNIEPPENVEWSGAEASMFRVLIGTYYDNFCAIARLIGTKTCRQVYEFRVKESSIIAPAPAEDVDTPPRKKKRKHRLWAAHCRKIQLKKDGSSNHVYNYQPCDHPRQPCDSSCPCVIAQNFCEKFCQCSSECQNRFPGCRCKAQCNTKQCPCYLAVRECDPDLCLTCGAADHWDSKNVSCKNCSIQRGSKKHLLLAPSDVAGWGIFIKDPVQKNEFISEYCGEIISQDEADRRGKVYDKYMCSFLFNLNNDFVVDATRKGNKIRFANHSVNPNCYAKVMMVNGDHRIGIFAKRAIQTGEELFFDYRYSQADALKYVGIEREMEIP
Method in brief: (§2)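 Cells were seeded at 0.5–2 million per well and treated for 24 h, or for the stated times at 300 nM in the time course. Lysis was in RIPA with protease inhibitors; ~10 μg protein was run on SDS-PAGE and blotted to PVDF. Detection used fluorescent immunoblotting for EZH2, EED and SUZ12, with β-actin as loading control. Blots are representative of two biological experiments.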

[2] = target: T1, von Hippel-Lindau disease tumor suppressor/Histone-lysine N-methyltransferase EZH2; assay: PROTAC activity at VHL/EZH2 degradation in hMLLr AML cell line EOL1 cells assessed as protein degradation at 0.1 uM measured after 24 hrs by Western blot analysis; type: cell-based; method in brief: as §2
[3] = target: T1, von Hippel-Lindau disease tumor suppressor/Histone-lysine N-methyltransferase EZH2; assay: PROTAC activity at VHL/EZH2 degradation in hMLLr AML cell line EOL1 cells assessed as protein degradation at 1 uM measured after 24 hrs by Western blot analysis; type: cell-based; method in brief: as §2

IC50 (RS4-11) [nM]	IC50 (MV4-11) [nM]	Activity [1]	SMILES	IC50 (EOL1) [nM]	further results
–	–	–	CCN(c1cc(-c2ccc(CN3CCOCC3)cc2)cc(C(=O)NCc2c(C)cc(C)[nH]c2=O)c1C)C1CCOCC1 [TAZEMETOSTAT]	–	IC50 (BT-549): > 10000 nM; IC50 (MDA-MB-468): > 2500 nM
650	460	–	Cc1cc(C)c(CNC(=O)c2cc(-c3ccc(N4CCN(CCCCCCCCCc5cn(CCOCCOCCOCCOCCOCCOCCNc6cccc7c6C(=O)N(C6CCC(=O)NC6=O)C7=O)nn5)CC4)nc3)cc3c2cnn3C(C)C)c(=O)[nH]1 (stereo unspecified)	1000	–
5000	5500	–	CCN(c1cc(-c2ccc(CN3CCN(CCCCCCCOc4cccc5c4C(=O)N(C4CCC(=O)NC4=O)C5=O)CC3)cc2)cc(C(=O)NCc2c(C)cc(C)[nH]c2=O)c1C)C1CCOCC1 (stereo unspecified)	3700	–
–	–	inactive	CCN(c1cc(-c2ccc(CN3CCN(CCC(=O)NCCCCCC(=O)N[C@H](C(=O)N4C[C@H](O)C[C@H]4C(=O)NCc4ccc(-c5scnc5C)cc4)C(C)(C)C)CC3)cc2)cc(C(=O)NCc2c(C)cc(C)[nH]c2=O)c1C)C1CCOCC1	–	–
4070	> 10000	–	CCN(c1cc(-c2ccc(OCCCOCC(=O)N[C@H](C(=O)N3C[C@H](O)C[C@H]3C(=O)NCc3ccc(-c4scnc4C)cc3)C(C)(C)C)cc2)cc(C(=O)NCc2c(C)cc(C)[nH]c2=O)c1C)C1CCOCC1	5400	–
–	–	inactive	CCN(c1cc(-c2ccc(CN3CCN(CCC(=O)NCCCCC(=O)N[C@H](C(=O)N4C[C@H](O)C[C@H]4C(=O)NCc4ccc(-c5scnc5C)cc4)C(C)(C)C)CC3)cc2)cc(C(=O)NCc2c(C)cc(C)[nH]c2=O)c1C)C1CCOCC1	–	–
1400	1000	–	CCN(c1cc(-c2ccc(CN3CCN(C(=O)CCCCCCCC(=O)N[C@H](C(=O)N4C[C@H](O)C[C@H]4C(=O)NCc4ccc(-c5scnc5C)cc4)C(C)(C)C)CC3)cc2)cc(C(=O)NCc2c(C)cc(C)[nH]c2=O)c1C)C1CCOCC1	420	–
–	–	–	CCN(c1cc(-c2ccc(CN3CCN(CCC(=O)NCCCCCCCCCC(=O)N[C@H](C(=O)N4C[C@H](O)C[C@H]4C(=O)NCc4ccc(-c5scnc5C)cc4)C(C)(C)C)CC3)cc2)cc(C(=O)NCc2c(C)cc(C)[nH]c2=O)c1C)C1CCOCC1	–	Activity [2]: 100%; Activity [3]: Active
–	–	Active	CCN(c1cc(-c2ccc(CN3CCN(CCC(=O)NCCCCCCCCC(=O)N[C@H](C(=O)N4C[C@H](O)C[C@H]4C(=O)NCc4ccc(-c5scnc5C)cc4)C(C)(C)C)CC3)cc2)cc(C(=O)NCc2c(C)cc(C)[nH]c2=O)c1C)C1CCOCC1	–	–
–	–	Active	CCN(c1cc(-c2ccc(CN3CCN(CCC(=O)NCCCCCCCC(=O)N[C@H](C(=O)N4C[C@H](O)C[C@H]4C(=O)NCc4ccc(-c5scnc5C)cc4)C(C)(C)C)CC3)cc2)cc(C(=O)NCc2c(C)cc(C)[nH]c2=O)c1C)C1CCOCC1	–	–
–	–	inactive	CCN(c1cc(-c2ccc(CN3CCN(CCC(=O)NCCCCCCC(=O)N[C@H](C(=O)N4C[C@H](O)C[C@H]4C(=O)NCc4ccc(-c5scnc5C)cc4)C(C)(C)C)CC3)cc2)cc(C(=O)NCc2c(C)cc(C)[nH]c2=O)c1C)C1CCOCC1	–	–
